According to ChEMBL document CHEMBL5058577, “EUbOPEN Chemogenomics Library 2 (Multiplex)” (2022):

Tested on: U2OS
Experiment: Multiplex assay against U2OS
Format: toxicity, cell-based
Conditions: human
Method in brief: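 With compound added, live cells were imaged on a CQ1 microscope at 37°C and 5% CO2; staining with Hoechst33342, BioTracker Green Microtubule Cytoskeleton Dye, MitoTracker Red and Annexin V Alexa Fluor 680 had been done at seeding. The CellPathfinder machine-learning gating scheme split cells into Hoechst high-intensity objects or normal cells, normal cells into healthy, pyknosed or fragmented nuclei, and pyknosed cells into mitotic or apoptotic. The tubulin, mitochondrial-mass and membrane-permeability phenotypes are per cents of healthy-nucleus cells.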

[1] = 12 h, 1 µM, compound concentration 1 uM, replicate 1
[2] = 12 h, 1 µM, compound concentration 1 uM, replicate 2
[3] = 12 h, 10 µM, compound concentration 10 uM, replicate 1
[4] = 12 h, 10 µM, compound concentration 10 uM, replicate 2
[5] = 24 h, 1 µM, compound concentration 1 uM, replicate 1
[6] = 24 h, 1 µM, compound concentration 1 uM, replicate 2
[7] = 24 h, 10 µM, compound concentration 10 uM, replicate 1
[8] = 24 h, 10 µM, compound concentration 10 uM, replicate 2
[9] = 48 h, 1 µM, compound concentration 1 uM, replicate 1
[10] = 48 h, 1 µM, compound concentration 1 uM, replicate 2
[11] = 48 h, 10 µM, compound concentration 10 uM, replicate 1
[12] = 48 h, 10 µM, compound concentration 10 uM, replicate 2

With `S=C(NCCCc1c[nH]cn1)NCCCN(Cc1ccc(Cl)c(Cl)c1)c1ccc(Br)cn1` the “Population Apoptotic (%)” value [1] was 75%, the “Population Fragmented Nuclei (%)” value [1] was 27% and the “Population Healthy Nuclei (%)” value [1] was 63%. The “Population Hoechst High Intensity Objects (%)” value [1] was 2%, the “Population Membrane Permeable-Phenotype (%)” value [1] was 13% and the “Population Mitochondria Different-Phenotype (%)” value [1] was 2%. The “Population Mitotic Cells (%)” value [1] was 25%, the “Population Normal (%)” value [1] was 97% and the “Population Pyknosed Nuclei (%)” value [1] was 9%. The “Population Tubulin-Different-Phenotype (%)” value [1] was 6%, the “Total Cell Count” value [1] was 228 and the “Population Apoptotic (%)” value [2] was 80%. For the same compound, the “Population Fragmented Nuclei (%)” value [2] was 20%, the “Population Healthy Nuclei (%)” value [2] was 68% and the “Population Hoechst High Intensity Objects (%)” value [2] was 3%. For the same compound, the “Population Membrane Permeable-Phenotype (%)” value [2] was 6%, the “Population Mitochondria Different-Phenotype (%)” value [2] was 9% and the “Population Mitotic Cells (%)” value [2] was 20%. The “Population Normal (%)” value [2] was 96%, the “Population Pyknosed Nuclei (%)” value [2] was 11% and the “Population Tubulin-Different-Phenotype (%)” value [2] was 1%. The “Total Cell Count” value [2] was 93, the “Population Apoptotic (%)” value [3] was 66% and the “Population Fragmented Nuclei (%)” value [3] was 27%. The “Population Healthy Nuclei (%)” value [3] was 46%, the “Population Hoechst High Intensity Objects (%)” value [3] was 6% and the “Population Membrane Permeable-Phenotype (%)” value [3] was 86%. The “Population Mitochondria Different-Phenotype (%)” value [3] was 26%, the “Population Mitotic Cells (%)” value [3] was 33% and the “Population Normal (%)” value [3] was 93%. The “Population Pyknosed Nuclei (%)” value [3] was 26%, the “Population Tubulin-Different-Phenotype (%)” value [3] was 83% and the “Total Cell Count” value [3] was 220. For the same compound, the “Population Apoptotic (%)” value [4] was 58%, the “Population Fragmented Nuclei (%)” value [4] was 24% and the “Population Hoechst High Intensity Objects (%)” value [4] was 0%. For the same compound, the “Population Membrane Permeable-Phenotype (%)” value [4] was 84%, the “Population Mitochondria Different-Phenotype (%)” value [4] was 60% and the “Population Mitotic Cells (%)” value [4] was 41%. The “Population Normal (%)” value [4] was 100%, the “Population Pyknosed Nuclei (%)” value [4] was 29% and the “Population Tubulin-Different-Phenotype (%)” value [4] was 89%. For the same compound, the “Total Cell Count” value [4] was 82, the “Population Apoptotic (%)” value [5] was 81% and the “Population Fragmented Nuclei (%)” value [5] was 22%. The “Population Healthy Nuclei (%)” value [5] was 69%, the “Population Hoechst High Intensity Objects (%)” value [5] was 3% and the “Population Membrane Permeable-Phenotype (%)” value [5] was 11%. For the same compound, the “Population Mitochondria Different-Phenotype (%)” value [5] was 3%, the “Population Mitotic Cells (%)” value [5] was 18% and the “Population Normal (%)” value [5] was 96%. The “Population Pyknosed Nuclei (%)” value [5] was 8%, the “Population Tubulin-Different-Phenotype (%)” value [5] was 9% and the “Total Cell Count” value [5] was 285. The “Population Apoptotic (%)” value [6] was 100%, the “Population Fragmented Nuclei (%)” value [6] was 30% and the “Population Healthy Nuclei (%)” value [6] was 65%. The “Population Hoechst High Intensity Objects (%)” value [6] was 1%, the “Population Membrane Permeable-Phenotype (%)” value [6] was 7% and the “Population Mitochondria Different-Phenotype (%)” value [6] was 5%. For the same compound, the “Population Mitotic Cells (%)” value [6] was 0%, the “Population Normal (%)” value [6] was 98% and the “Population Pyknosed Nuclei (%)” value [6] was 4%. For the same compound, the “Population Tubulin-Different-Phenotype (%)” value [6] was 3%, the “Total Cell Count” value [6] was 125 and the “Population Apoptotic (%)” value [7] was 62%. For the same compound, the “Population Fragmented Nuclei (%)” value [7] was 33%, the “Population Healthy Nuclei (%)” value [7] was 38% and the “Population Hoechst High Intensity Objects (%)” value [7] was 5%. The “Population Membrane Permeable-Phenotype (%)” value [7] was 59%, the “Population Mitochondria Different-Phenotype (%)” value [7] was 17% and the “Population Mitotic Cells (%)” value [7] was 37%. The “Population Normal (%)” value [7] was 94%, the “Population Pyknosed Nuclei (%)” value [7] was 28% and the “Population Tubulin-Different-Phenotype (%)” value [7] was 54%. For the same compound, the “Total Cell Count” value [7] was 227, the “Population Apoptotic (%)” value [8] was 60% and the “Population Fragmented Nuclei (%)” value [8] was 29%. The “Population Healthy Nuclei (%)” value [8] was 40%, the “Population Hoechst High Intensity Objects (%)” value [8] was 2% and the “Population Membrane Permeable-Phenotype (%)” value [8] was 77%. For the same compound, the “Population Mitochondria Different-Phenotype (%)” value [8] was 32%, the “Population Mitotic Cells (%)” value [8] was 39% and the “Population Normal (%)” value [8] was 97%. For the same compound, the “Population Pyknosed Nuclei (%)” value [8] was 29%, the “Population Tubulin-Different-Phenotype (%)” value [8] was 64% and the “Total Cell Count” value [8] was 79. The “Population Apoptotic (%)” value [9] was 83%, the “Population Fragmented Nuclei (%)” value [9] was 17% and the “Population Healthy Nuclei (%)” value [9] was 74%. For the same compound, the “Population Hoechst High Intensity Objects (%)” value [9] was 1%, the “Population Membrane Permeable-Phenotype (%)” value [9] was 5% and the “Population Mitochondria Different-Phenotype (%)” value [9] was 3%. For the same compound, the “Population Mitotic Cells (%)” value [9] was 16%, the “Population Normal (%)” value [9] was 98% and the “Population Pyknosed Nuclei (%)” value [9] was 7%. The “Population Tubulin-Different-Phenotype (%)” value [9] was 2%, the “Total Cell Count” value [9] was 409 and the “Population Apoptotic (%)” value [10] was 87%. For the same compound, the “Population Fragmented Nuclei (%)” value [10] was 28%, the “Population Healthy Nuclei (%)” value [10] was 60% and the “Population Hoechst High Intensity Objects (%)” value [10] was 0%. The “Population Mitotic Cells (%)” value [10] was 12%, the “Population Normal (%)” value [10] was 99% and the “Population Pyknosed Nuclei (%)” value [10] was 11%. For the same compound, the “Population Tubulin-Different-Phenotype (%)” value [10] was 3%, the “Total Cell Count” value [10] was 211 and the “Population Apoptotic (%)” value [11] was 70%. For the same compound, the “Population Fragmented Nuclei (%)” value [11] was 43%, the “Population Healthy Nuclei (%)” value [11] was 8% and the “Population Hoechst High Intensity Objects (%)” value [11] was 21%. For the same compound, the “Population Membrane Permeable-Phenotype (%)” value [11] was 46%, the “Population Mitochondria Different-Phenotype (%)” value [11] was 20% and the “Population Mitotic Cells (%)” value [11] was 29%. The “Population Normal (%)” value [11] was 78%, the “Population Pyknosed Nuclei (%)” value [11] was 47% and the “Population Tubulin-Different-Phenotype (%)” value [11] was 26%. The “Total Cell Count” value [11] was 230, the “Population Apoptotic (%)” value [12] was 73% and the “Population Fragmented Nuclei (%)” value [12] was 50%. The “Population Healthy Nuclei (%)” value [12] was 15%, the “Population Hoechst High Intensity Objects (%)” value [12] was 15% and the “Population Membrane Permeable-Phenotype (%)” value [12] was 57%. For the same compound, the “Population Mitochondria Different-Phenotype (%)” value [12] was 42%, the “Population Mitotic Cells (%)” value [12] was 26% and the “Population Normal (%)” value [12] was 84%. The “Population Pyknosed Nuclei (%)” value [12] was 33%, the “Population Tubulin-Different-Phenotype (%)” value [12] was 57% and the “Total Cell Count” value [12] was 105.
